According to PMC11390321 (Cancer chemotherapy and pharmacology, 2024):

Key:
[1] = clinical; cited from earlier work
[2] = tested on: breast cancer resistance protein (Bcrp/Abcg2); conditions: on the BBB; cited from earlier work
[3] = tested on: P-glycoprotein (P-gp/Mdr1); conditions: on the BBB; cited from earlier work
[4] = clinical; cited from earlier work; remark: listed apart in the source
[5] = Plasma protein binding by rapid equilibrium dialysis; format: in vitro ADME; conditions: BALB/c, mouse
Method in brief: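 Rapid equilibrium dialysis: freshly spiked BALB/c mouse plasma against PBS, 37 °C for 24 h. Test compound at 300–100,000 ng/mL with <0.1% final organic solvent, triplicate. Fraction unbound in plasma determined from chamber concentrations.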

[6] = Dose linearity study: single IV dose PK, noncompartmental analysis; format: in vivo, female BALB/c mice; conditions: for β, slope of Ln(AUC0-∞) versus Ln(dose): 2–60 mg/kg IV, power model; for AUC(0-inf) / Cmax / Tmax / Vd / half-life / AUC(0-t) / clearance: female, BALB/c, mouse, iv; for AUC(0-inf) / Cmax / Tmax / Vd / half-life / AUC(0-t) / clearance / AUC0-t/dose / AUC0-∞ /dose / AUC0–360/dose / AUCextrap / Cmax/dose / Tlast: plasma; for clearance: CL; for AUC extrapolated beyond 24 h in tissues: tissues with a quantifiable 24 h sample; for 0–24 h feces / 0–24 h urine: unchanged drug
Method in brief: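 Single ~30 s tail-vein bolus of test compound in 12% captisol (pH 4, acetic acid), 2.0, 6.0, 20 or 60 mg/kg, female BALB/c mice 5–7 weeks old, N=3 per time point. Plasma and tissues taken 5–1,440 min; pooled 24 h urine/feces from metabolic cages. LC-MS/MS with [D7] internal standard. NCA, Bailer AUC. Dose linearity via slope of Ln AUC0-∞ versus Ln dose against β=1.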

CNCc1ccc(-c2cc(-c3nc(-c4ccc(S(=O)(=O)C(C)C)cc4)cnc3N)on2)cc1 [berzosertib]
dose up to which plasma PK is dose-proportionate [1]: up to 240 mg/m^2
efflux transporter substrate [2]: substrate
efflux transporter substrate [3]: substrate
clinically associated toxicities [4]: bone marrow toxicities including neutropenia, thrombocytopenia, leukocytopenia, lymphocytopenia, and anemia
fraction unbound at 24 h, 300 ng/mL [5]: 0.028
fraction unbound at 24 h, 100000 ng/mL [5]: 0.0427
β, slope of Ln(AUC0-∞) versus Ln(dose) ([6]; Brain): 1.17 (95% CI: 0.786 – 1.56)
β, slope of Ln(AUC0-∞) versus Ln(dose) ([6]; Kidney): 1.35 (95% CI: 0.960 – 1.73)
β, slope of Ln(AUC0-∞) versus Ln(dose) ([6]; Lung): 1.30 (95% CI: 0.804 – 1.79)
unchanged drug recovered in feces ([6]; across all groups (2–60 mg/kg IV), 0–24 h): < 4%
increase in volume of distribution (Vd) ([6]; between 2 and 60 mg/kg IV): more than 3 fold
AUC(0-inf) ([6]; 2 mg/kg): 867 ng·h/mL
Cmax ([6]; 2 mg/kg): 1480 ng/mL
Tmax ([6]; 2 mg/kg): 5 min
Vd ([6]; 2 mg/kg): 8.49 L/kg
half-life ([6]; 2 mg/kg): 2.55 h
AUC(0-t) ([6]; 2 mg/kg, AUC0-t, 2.0 mg/kg IV): 765 ng·h/mL
AUC(0-t) ([6]; 2 mg/kg, AUC0–360, plasma, 2.0 mg/kg IV): 765 ng·h/mL
AUC(0-inf) ([6]; 6 mg/kg): 2450 ng·h/mL
Cmax ([6]; 6 mg/kg): 3470 ng/mL
Tmax ([6]; 6 mg/kg): 5 min
Vd ([6]; 6 mg/kg): 9.63 L/kg
half-life ([6]; 6 mg/kg): 2.73 h
AUC(0-t) ([6]; 6 mg/kg, AUC0-t, 6.0 mg/kg IV): 2100 ng·h/mL
AUC(0-t) ([6]; 6 mg/kg, AUC0–360, plasma, 6.0 mg/kg IV): 2100 ng·h/mL
AUC(0-inf) ([6]; 20 mg/kg): 10200 ng·h/mL
Cmax ([6]; 20 mg/kg): 10200 ng/mL
Tmax ([6]; 20 mg/kg): 5 min
Vd ([6]; 20 mg/kg): 11.9 L/kg
half-life ([6]; 20 mg/kg): 4.22 h
AUC(0-t) ([6]; 20 mg/kg, AUC0-t, 20 mg/kg IV): 10100 ng·h/mL
AUC(0-t) ([6]; 20 mg/kg, AUC0–360, plasma, 20 mg/kg IV): 7070 ng·h/mL
clearance ([6]; 20 mg/kg, calculated using AUC0-∞, 20 mg/kg IV): 32.6 mL/min/kg
clearance ([6]; 20 mg/kg, calculated using AUC0–360, 20 mg/kg IV): 47.2 mL/min/kg
AUC(0-inf) ([6]; 60 mg/kg): 35400 ng·h/mL
Cmax ([6]; 60 mg/kg): 21200 ng/mL
Tmax ([6]; 60 mg/kg): 5 min
Vd ([6]; 60 mg/kg): 25.6 L/kg
half-life ([6]; 60 mg/kg): 10.5 h
AUC(0-t) ([6]; 60 mg/kg, AUC0-t, 60 mg/kg IV): 29400 ng·h/mL
AUC(0-t) ([6]; 60 mg/kg, AUC0–360, plasma, 60 mg/kg IV): 15500 ng·h/mL
AUC0-t/dose ([6]; 2.0 mg/kg IV): 23.0
AUC0-∞ /dose ([6]; 2.0 mg/kg IV): 26.0
AUC0–360/dose ([6]; 2.0 mg/kg IV): 23.0
AUCextrap ([6]; 2.0 mg/kg IV): 11.7%
Cmax/dose ([6]; 2.0 mg/kg IV): 0.738
Tlast ([6]; 2.0 mg/kg IV): 360 min
AUC0-t/dose ([6]; 6.0 mg/kg IV): 21.1
AUC0-∞ /dose ([6]; 6.0 mg/kg IV): 24.6
AUC0–360/dose ([6]; 6.0 mg/kg IV): 21.1
AUCextrap ([6]; 6.0 mg/kg IV): 14.2%
Cmax/dose ([6]; 6.0 mg/kg IV): 0.578
Tlast ([6]; 6.0 mg/kg IV): 360 min
AUC0-t/dose ([6]; 20 mg/kg IV): 30.3
AUC0-∞ /dose ([6]; 20 mg/kg IV): 30.7
AUC0–360/dose ([6]; 20 mg/kg IV): 21.2
AUCextrap ([6]; 20 mg/kg IV): 1.39%
Cmax/dose ([6]; 20 mg/kg IV): 0.512
AUC0-t/dose ([6]; 60 mg/kg IV): 29.4
AUC0-∞ /dose ([6]; 60 mg/kg IV): 35.4
AUC0–360/dose ([6]; 60 mg/kg IV): 15.5
AUCextrap ([6]; 60 mg/kg IV): 17.0%
Cmax/dose ([6]; 60 mg/kg IV): 0.353
AUC extrapolated beyond 24 h in tissues ([6]; 60 mg/kg): > 20%
AUC extrapolated beyond 24 h in tissues ([6]; 2, 6 and 20 mg/kg groups): < 3%
0–24 h feces ([6]; 2.0 mg/kg IV): 1.78 % dose
0–24 h urine ([6]; 2.0 mg/kg IV): 40.6 % dose
0–24 h feces ([6]; 6.0 mg/kg IV): 3.41 % dose
0–24 h urine ([6]; 6.0 mg/kg IV): 49.2 % dose
0–24 h feces ([6]; 20 mg/kg IV): 1.48 % dose
0–24 h urine ([6]; 20 mg/kg IV): 55.8 % dose
0–24 h feces ([6]; 60 mg/kg IV): 2.02 % dose
0–24 h urine ([6]; 60 mg/kg IV, 60 mg/kg): 28 % dose
